ChEMBL document CHEMBL4270523, “A comparative study of non-native N-acyl l-homoserine lactone analogs in two Pseudomonas aeruginosa quorum sensing receptors that share a common native ligand yet inversely regulate virulence” (Bioorg Med Chem, 2018)

Columns and labels:
[1] = target: T1, Transcriptional activator protein LasR (Pseudomonas aeruginosa (strain ATCC 15692 / PAO1 / 1C / PRS 101 / LMG12228), UniProt P25084); assay: (§1) Agonist activity at Pseudomonas aeruginosa LasR expressed in Escherichia coli JLD271 harboring LasR expression plasmid pJN105L and lasI-lacZ transcriptional fusion reporter pSC11-L measured after 35 mins by Miller-type beta-galactosidase reporter gene assay
T1 sequence (P25084 whole entry): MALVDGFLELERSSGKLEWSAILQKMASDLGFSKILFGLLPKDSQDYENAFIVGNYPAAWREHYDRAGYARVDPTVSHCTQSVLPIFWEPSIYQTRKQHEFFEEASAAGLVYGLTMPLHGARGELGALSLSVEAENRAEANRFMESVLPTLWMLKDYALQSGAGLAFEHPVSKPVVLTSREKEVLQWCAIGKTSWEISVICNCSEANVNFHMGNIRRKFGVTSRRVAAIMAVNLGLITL
Summary of the method: (§2)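 E. coli JLD271 (ΔsdiA) reporter cells grown in LB at 37 °C. Miller-type β-galactosidase assay with CPRG or ONPG substrate; growth read as OD600. Compounds tested from 1 pM to 100 μM. Activity is expressed relative to 100 μM OdDHL. EC50 taken from dose–response curves. Maximum activation has error ±10%.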

PhzR [2] = target: T2, PhzR (Pseudomonas aeruginosa, UniProt Q9RMS5); assay: (§3) Agonist activity at Pseudomonas aeruginosa QscR expressed in Escherichia coli JLD271 harboring QscR expression plasmid pJN105Q and pPA1897-lacZ transcriptional fusion reporter pSC11-Q measured after 35 mins by Miller-type beta-galactosidase reporter gene assay; summary of the method: as §2
T2 sequence (Q9RMS5 whole entry): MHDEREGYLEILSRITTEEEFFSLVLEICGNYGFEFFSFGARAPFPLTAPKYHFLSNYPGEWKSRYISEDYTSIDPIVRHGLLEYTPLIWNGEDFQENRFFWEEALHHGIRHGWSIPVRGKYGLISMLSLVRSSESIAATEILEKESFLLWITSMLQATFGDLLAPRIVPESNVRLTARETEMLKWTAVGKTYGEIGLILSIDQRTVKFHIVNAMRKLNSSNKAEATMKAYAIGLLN

[3] = target: T3, Transcriptional activator protein LasR (Pseudomonas aeruginosa (strain ATCC 15692 / PAO1 / 1C / PRS 101 / LMG12228)) (UniProt P25084); assay: Agonist activity at Pseudomonas aeruginosa LasR expressed in Escherichia coli JLD271 harboring LasR expression plasmid pJN105L and lasI-lacZ transcriptional fusion reporter pSC11-L measured after 35 mins by Miller-type beta-galactosidase reporter gene assay relative to OdDHL
T3 sequence (whole entry): T1 sequence (P25084 whole entry)
Summary of the method: as §2, with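 “curves. Run in triplicate, n ≥ 3 trials; 95% CIs from SEM.” for “curves.”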

[4] = target: T4, PhzR (Pseudomonas aeruginosa) (UniProt Q9RMS5); assay: Agonist activity at Pseudomonas aeruginosa QscR expressed in Escherichia coli JLD271 harboring QscR expression plasmid pJN105Q and pPA1897-lacZ transcriptional fusion reporter pSC11-Q measured after 35 mins by Miller-type beta-galactosidase reporter gene assay relative to OdDHL
T4 sequence (whole entry): T2 sequence (Q9RMS5 whole entry)
Summary of the method: as §2, with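 “curves. Run in triplicate, n ≥ 3 trials; 95% CIs from SEM.” for “curves.”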

[5] = target: T3, Transcriptional activator protein LasR (Pseudomonas aeruginosa (strain ATCC 15692 / PAO1 / 1C / PRS 101 / LMG12228)); assay: as §1, with “Antagonist” for “Agonist”, “assessed as inhibition of OdDHL-induced receptor activation” for “measured”, “4 hrs” for “35 mins”; settings: concentration not given here
[6] = target: T1, Transcriptional activator protein LasR; assay: as above
[7] = target: T4, PhzR (Pseudomonas aeruginosa); assay: as §3, with “Antagonist” for “Agonist”, “using ONPG as substrate assessed as inhibition of OdDHL-induced receptor activation” for “measured”, “4 hrs” for “35 mins”; settings: concentration not given here
PhzR [8] = target: T2, PhzR; assay: as above

CCCCCCCCCC(=O)CC(=O)N[C@H]1CCOC1
EC50 [1]: 906 nM
EC50 (PhzR [2]): 815 nM
Activity [3]: 81%
Activity [4]: 74%

CCCCCCCCCC(=O)CC(=O)N[C@H]1CCNC1=O
EC50 [1]: 29.7 nM
EC50 (PhzR [2]): 3320 nM
Activity [3]: 110%
Activity [4]: 56%

CCCCCCCCCC(=O)CC(=O)NC1CCCC1
EC50 [1]: 162 nM
EC50 (PhzR [2]): 359 nM
Activity [3]: 88%
Activity [4]: 100%

CCCCCCCCCC(=O)CC(=O)N[C@H]1CCCC1=O
EC50 [1]: 14.9 nM
EC50 (PhzR [2]): 834 nM
Activity [3]: 110%
Activity [4]: 77%

CCCCCCCCCC(=O)CC(=O)N[C@H]1CCSC1=O
EC50 [1]: 1.53 nM
EC50 (PhzR [2]): 80.5 nM
Activity [3]: 100%
Activity [4]: 110%

CCCCCCCCCC(=O)CC(=O)O[C@H]1CCOC1=O
Activity [3]: 27%
Activity [4]: 37%
inhibition [5]: 53%
IC50 [6]: > 250000 nM
inhibition [7]: 23%
IC50 (PhzR [8]): > 250000 nM

CCCCCCCCCC(=O)CC(=O)N[C@H]1CCO[C@@H]1O
EC50 [1]: 1880 nM
EC50 (PhzR [2]): 3460 nM
Activity [3]: 96%
Activity [4]: 110%

CCCCCCCCCC(=O)CC(=O)N[C@@H]1CCOC1=O
Activity [3]: 99%
Activity [4]: 110%

CCCCCCCCCCCS(=O)(=O)N[C@H]1CCOC1=O
EC50 (PhzR [2]): 1590 nM
Activity [3]: 6.4%
Activity [4]: 72%

CCCCCCCCCC(=O)CC(=O)NCC1CCCO1 (stereo not given)
EC50 [1]: 256 nM
Activity [3]: 96%
Activity [4]: 3.2%
inhibition [7]: 59%
IC50 (PhzR [8]): > 250000 nM
